Converted amounts (≈) assume the structure as drawn.
Columns and labels:
[1] = Association constant to Ac2-L-Lys-D-Ala-D-Ala determined at pH 9; Value ranges from (9.5E4-3.5E5)
Enterococcus faecalis = experiment: Minimum inhibitory concentration against Enterococcus faecalis ATCC 7080; assay type: functional
How it was run: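 Microbroth dilution MIC (µg/mL), final inoculum 10^4 cfu/mL, incubated 24 h at 37 °C in air.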

Staphylococcus aureus = experiment: Minimum inhibitory concentration against Staphylococcus aureus L 165; assay type: functional
How it was run: (§1)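 MIC (µg/mL) by microbroth dilution in Iso-Sensitest broth; final inoculum 10^4 cfu/mL; 24 h at 37 °C in air.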

[2] = tested on: Staphylococcus epidermidis; experiment: Minimum inhibitory concentration against Staphylococcus epidermidis ATCC 12228; assay type: functional; how it was run: as §1
Streptococcus pneumoniae = experiment: Minimum inhibitory concentration against Streptococcus pneumoniae L 44; assay type: functional
How it was run: (§2)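 MIC (µg/mL) by microbroth dilution in Todd-Hewitt broth, final inoculum 10^4 cfu/mL, incubated 24 h at 37 °C in air.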

[3] = tested on: Staphylococcus haemolyticus; experiment: Minimum inhibitory concentration against Staphylococcus haemolyticus L 602; assay type: functional; how it was run: as §1
Streptococcus pyogenes [4] = experiment: Minimum inhibitory concentration against Streptococcus pyogenes L 49; assay type: functional; how it was run: as §2
Escherichia coli = experiment: Minimum inhibitory concentration against Escherichia coli L 47; assay type: functional; how it was run: as §1
Proteus vulgaris = experiment: Minimum inhibitory concentration against Proteus vulgaris ATCC 881; assay type: functional; how it was run: as §1
Pseudomonas aeruginosa = experiment: Minimum inhibitory concentration against Pseudomonas aeruginosa ATCC 10145; assay type: functional; how it was run: as §1
Streptococcus pyogenes [5] = experiment: Efficacy of compound administered perorally against Streptococcus pyogenes L 49 Septicemia in mouse; assay type: functional; settings: po
How it was run: (§3)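 Mice were infected intraperitoneally with about 10^5 Strep. pyogenes L 49 cells, about 100 times the 50% lethal dose. Groups of 5–8 mice were treated once right after challenge, by the route stated in the line. ED50 (mg/kg) was derived from percentage survival at each dose on day 7 (Spearman-Kärber).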

Streptococcus pyogenes [6] = experiment: Efficacy of compound administered subcutaneously against Streptococcus pyogenes L 49 Septicemia in mouse; assay type: functional; settings: sc; how it was run: as §3

| SMILES | Ka [1] | MIC (Enterococcus faecalis) | MIC (Staphylococcus aureus) | MIC [2] | MIC (Streptococcus pneumoniae) | MIC (Streptococcus pyogenes [4]) | MIC (Escherichia coli) | MIC (Proteus vulgaris) | MIC (Pseudomonas aeruginosa) | MIC [3] | ED50 (Streptococcus pyogenes [5]) | ED50 (Streptococcus pyogenes [6]) |
| --- | --- | --- | --- | --- | --- | --- | --- | --- | --- | --- | --- | --- |
| CC(=O)N[C@@H]1[C@H](O[C@@H]2c3ccc(c(Cl)c3)Oc3cc4cc(c3O[C@@H]3O[C@@H](CO)[C@@H](O)[C@H](O)[C@@H]3NC(=O)CCCCCCC(C)C)Oc3ccc(cc3Cl)C[C@H]3NC(=O)[C@H](N)c5ccc(O)c(c5)Oc5cc(O)cc(c5)[C@H](NC3=O)C(=O)N[C@H]4C(=O)N[C@H]3C(=O)N[C@@H]2C(=O)N[C@H](C(=O)NCCCNCCCN)c2cc(O)cc(O[C@H]4O[C@H](CO)[C@@H](O)[C@@H](O)[C@@H]4O)c2-c2cc3ccc2O)O[C@@H](CO)[C@@H](O)[C@@H]1O | 350000 M⁻¹ | 0.5 µg/mL (≈ 0.251 µM) | 1 µg/mL (≈ 0.502 µM) | 0.25 µg/mL (≈ 0.125 µM) | 0.125 µg/mL (≈ 0.0627 µM) | 0.125 µg/mL (≈ 0.0627 µM) |  |  |  | 2 µg/mL (≈ 1 µM) |  |  |
| N[C@H]1C(=O)N[C@@H]2Cc3ccc(c(Cl)c3)Oc3cc4cc(c3O)Oc3ccc(cc3Cl)[C@@H](O)[C@@H]3NC(=O)[C@H](NC(=O)[C@@H]4NC(=O)[C@@H](NC2=O)c2cc(O)cc(c2)Oc2cc1ccc2O)c1ccc(O)c(c1)-c1c(O)cc(O)cc1[C@@H](C(=O)N1CCNCCNCCNCCNCCNCC1)NC3=O |  | 0.5 µg/mL (≈ 0.347 µM) | 0.125 µg/mL (≈ 0.0868 µM) | 0.125 µg/mL (≈ 0.0868 µM) | 0.25 µg/mL (≈ 0.174 µM) | 0.25 µg/mL (≈ 0.174 µM) | > 128 µg/mL | > 128 µg/mL | > 128 µg/mL | 1 µg/mL (≈ 0.695 µM) |  |  |
| CC(=O)N[C@@H]1[C@H](O[C@@H]2c3ccc(c(Cl)c3)Oc3cc4cc(c3O[C@@H]3O[C@@H](CO)[C@@H](O)[C@H](O)[C@@H]3NC(=O)CCCCCCC(C)C)Oc3ccc(cc3Cl)C[C@H]3NC(=O)[C@H](N)c5ccc(O)c(c5)Oc5cc(O)cc(c5)[C@H](NC3=O)C(=O)N[C@H]4C(=O)N[C@H]3C(=O)N[C@@H]2C(=O)N[C@H](C(=O)NCCCN(CCCN)CCCN)c2cc(O)cc(O[C@H]4O[C@H](CO)[C@@H](O)[C@@H](O)[C@@H]4O)c2-c2cc3ccc2O)O[C@@H](CO)[C@@H](O)[C@@H]1O | 350000 M⁻¹ | 0.125 µg/mL (≈ 0.061 µM) | 0.125 µg/mL (≈ 0.061 µM) | 0.125 µg/mL (≈ 0.061 µM) | 0.063 µg/mL (≈ 0.0307 µM) | 0.063 µg/mL (≈ 0.0307 µM) |  |  |  | 2 µg/mL (≈ 0.976 µM) |  |  |
| CC(=O)N[C@@H]1[C@H](O[C@@H]2c3ccc(c(Cl)c3)Oc3cc4cc(c3O[C@@H]3O[C@@H](CO)[C@@H](O)[C@H](O)[C@@H]3NC(=O)CCCCCCC(C)C)Oc3ccc(cc3Cl)C[C@H]3NC(=O)[C@H](N)c5ccc(O)c(c5)Oc5cc(O)cc(c5)[C@H](NC3=O)C(=O)N[C@H]4C(=O)N[C@H]3C(=O)N[C@@H]2C(=O)N[C@H](C(=O)O)c2cc(O)cc(O[C@H]4O[C@H](CO)[C@@H](O)[C@@H](O)[C@@H]4O)c2-c2cc3ccc2O)O[C@@H](CO)[C@@H](O)[C@@H]1O |  | 0.125 µg/mL (≈ 0.0665 µM) | 0.125 µg/mL (≈ 0.0665 µM) | 0.125 µg/mL (≈ 0.0665 µM) | 0.063 µg/mL (≈ 0.0335 µM) | 0.063 µg/mL (≈ 0.0335 µM) |  |  |  | 8 µg/mL (≈ 4.26 µM) | > 170 mg/kg | 0.12 mg/kg |

Further molecules by falling MIC (Enterococcus faecalis), results first:

| Ka [1] | MIC (Enterococcus faecalis) | MIC (Staphylococcus aureus) | MIC [2] | MIC (Streptococcus pneumoniae) | MIC (Streptococcus pyogenes [4]) | MIC (Escherichia coli) | MIC (Proteus vulgaris) | MIC (Pseudomonas aeruginosa) | SMILES | MIC [3] | ED50 (Streptococcus pyogenes [5]) | ED50 (Streptococcus pyogenes [6]) |
| --- | --- | --- | --- | --- | --- | --- | --- | --- | --- | --- | --- | --- |
| 350000 M⁻¹ | 0.125 µg/mL (≈ 0.0598 µM) | 0.125 µg/mL (≈ 0.0598 µM) | 0.063 µg/mL (≈ 0.0302 µM) | 0.125 µg/mL (≈ 0.0598 µM) | 0.063 µg/mL (≈ 0.0302 µM) |  |  |  | CC(=O)N[C@@H]1[C@H](O[C@@H]2c3ccc(c(Cl)c3)Oc3cc4cc(c3O[C@@H]3O[C@@H](CO)[C@@H](O)[C@H](O)[C@@H]3NC(=O)CCCCCCC(C)C)Oc3ccc(cc3Cl)C[C@H]3NC(=O)[C@H](N)c5ccc(O)c(c5)Oc5cc(O)cc(c5)[C@H](NC3=O)C(=O)N[C@H]4C(=O)N[C@H]3C(=O)N[C@@H]2C(=O)N[C@H](C(=O)N2CCCCN(CCCN(C)C)CCCC2)c2cc(O)cc(O[C@H]4O[C@H](CO)[C@@H](O)[C@@H](O)[C@@H]4O)c2-c2cc3ccc2O)O[C@@H](CO)[C@@H](O)[C@@H]1O | 0.5 µg/mL (≈ 0.239 µM) |  |  |
|  | 0.125 µg/mL (≈ 0.0888 µM) | 0.063 µg/mL (≈ 0.0447 µM) | 0.063 µg/mL (≈ 0.0447 µM) | 0.125 µg/mL (≈ 0.0888 µM) | 0.063 µg/mL (≈ 0.0447 µM) | 8 µg/mL (≈ 5.68 µM) | 128 µg/mL (≈ 90.9 µM) | 32 µg/mL (≈ 22.7 µM) | CN(C)CCCN1CCCCN(C(=O)[C@H]2NC(=O)[C@H]3NC(=O)[C@H](NC(=O)[C@@H]4NC(=O)[C@H]5NC(=O)[C@@H](Cc6ccc(c(Cl)c6)Oc6cc4cc(c6O)Oc4ccc(cc4Cl)[C@H]3O)NC(=O)[C@H](N)c3ccc(O)c(c3)Oc3cc(O)cc5c3)c3ccc(O)c(c3)-c3c(O)cc(O)cc32)CCCC1 |  |  |  |
|  | 0.125 µg/mL (≈ 0.0915 µM) | 0.125 µg/mL (≈ 0.0915 µM) | 0.063 µg/mL (≈ 0.0461 µM) | 0.125 µg/mL (≈ 0.0915 µM) | 0.063 µg/mL (≈ 0.0461 µM) | 8 µg/mL (≈ 5.86 µM) | 64 µg/mL (≈ 46.8 µM) | 64 µg/mL (≈ 46.8 µM) | N[C@H]1C(=O)N[C@@H]2Cc3ccc(c(Cl)c3)Oc3cc4cc(c3O)Oc3ccc(cc3Cl)[C@@H](O)[C@@H]3NC(=O)[C@H](NC(=O)[C@@H]4NC(=O)[C@@H](NC2=O)c2cc(O)cc(c2)Oc2cc1ccc2O)c1ccc(O)c(c1)-c1c(O)cc(O)cc1[C@@H](C(=O)NCCN1CCCCNCCCC1)NC3=O | 0.125 µg/mL (≈ 0.0915 µM) |  |  |

— ChEMBL document CHEMBL1125337, “Synthesis and antibacterial activity of a series of basic amides of teicoplanin and deglucoteicoplanin with polyamines” (J Med Chem, 1992)
